Apaf1 inhib: inhibitors of human Apaf-1 apoptosome, primary screen, biochemical, DEVD-Rh110 fluorescence, uHTS; Apoptotic protease-activating factor 1 (Homo sapiens), O14727; reconstituted apoptosome caspase-3 activity; inhibition, % at 20 µM; hit rate 0.71% among 330,000; AID 489030, 2010; active = inhibition of at least 40% at 20 µM;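 note: plate controls were DMSO wells for no effect and DEVD-CHO caspase inhibitor wells for full effect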
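Material: reconstituted apoptosome with Apaf-1, cytochrome c, caspase-9, procaspase-3, dATP / Buffer or medium: pH 7.5 Hepes buffer with CHAPS, BSA, DTT / Also added: cytochrome c with DEVD-Rh110 / Schedule: compound with Apaf-1, dATP, procaspase-3 30 min, then 50 min reaction, room temperature / Technique: rhodamine 110 fluorescence at Ex 480/Em 540 nm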
MEKK2wt PB1 HTS: modulators of MEK5 binding to wildtype MEKK2, primary screen, biochemical, multiplex bead flow cytometry, Alexa488-MEK5 | Alexa488-MEK5 binding to MEKK2 WT; actives lie on both sides | binding response (% of control), % at 10 µM | hit rate 1.1% among 290,000 | AID 1531, 2009; in the data active = binding response below about 67% or above about 130%
PREPL inhibitor: PREPL enzyme inhibitors, primary screen, biochemical, fluorescence polarization. AID 2751, 2010. inhibition, % at 5.96 µM. hit rate 0.68% among 320,000. recombinant PREPL, fluorescence polarization activity-based probe. Prolyl endopeptidase-like (Homo sapiens), Q4J6C6; in the data active = inhibition above about 43%;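 note: 0% = enzyme with DMSO and 100% = wells lacking enzyme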
MEKK3 PB1 HTS: modulators of MEKK3-MEK5 PB1 binding, primary screen, biochemical, wildtype MEKK3, multiplex bead flow cytometry, Alexa488-MEK5; Mitogen-activated protein kinase kinase kinase 3 (Homo sapiens), Q99759; bead-based flow cytometry, Alexa488-MEK5 binding to MEKK3; actives lie on both sides; 0 = blocked by unlabeled MEK5, 100 = vehicle; binding response (% of control), % at 10 µM; hit rate 1.4% among 290,000; AID 1529, 2009;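 active = binding response more than 3 SD above or below the average of its plate-row segment, actives on both sides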;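 note: Alexa488 bead fluorescence after subtracting the streptavidin-only scavenger bead signal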
Target sequence (Q99759 whole entry, looked up): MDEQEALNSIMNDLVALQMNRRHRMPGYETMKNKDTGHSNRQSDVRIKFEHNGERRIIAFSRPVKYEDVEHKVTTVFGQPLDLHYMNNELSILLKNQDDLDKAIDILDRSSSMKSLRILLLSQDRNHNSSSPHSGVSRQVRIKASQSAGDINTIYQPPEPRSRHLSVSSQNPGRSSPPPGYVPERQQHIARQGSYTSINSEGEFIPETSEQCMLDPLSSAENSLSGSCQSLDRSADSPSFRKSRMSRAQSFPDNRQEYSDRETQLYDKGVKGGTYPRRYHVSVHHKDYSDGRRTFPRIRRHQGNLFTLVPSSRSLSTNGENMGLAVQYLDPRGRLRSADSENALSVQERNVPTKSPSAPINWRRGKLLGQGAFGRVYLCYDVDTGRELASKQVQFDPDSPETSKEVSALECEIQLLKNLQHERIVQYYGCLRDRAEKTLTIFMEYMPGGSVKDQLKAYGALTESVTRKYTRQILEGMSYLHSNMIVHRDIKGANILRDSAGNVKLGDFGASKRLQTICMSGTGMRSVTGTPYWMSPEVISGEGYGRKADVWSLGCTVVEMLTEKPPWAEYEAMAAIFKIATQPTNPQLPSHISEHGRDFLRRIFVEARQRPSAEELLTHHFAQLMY
UBC13 polyUb: UBC13 polyubiquitin chain formation inhibitors, primary screen, biochemical, TR-FRET, uHTS. Ubiquitin-conjugating enzyme E2 N (Homo sapiens), P61088. inhibition, % at 20 µM. hit rate 0.47% among 330,000; in the data active = inhibition above about 45%, passing the limit was not always enough
MEKK2 mut-MEK5: MEK5 binding signal on mutant MEKK2 PB1, primary screen, biochemical, multiplex bead flow cytometry, Alexa488-MEK5. Alexa488-MEK5 binding to MEKK2 mutant. percent response, % at 10 µM. hit rate 0.35% among 290,000. AID 1530, 2009; in the data active = percent response above about 24%, passing the limit was not always enough
MEKK2wt confirm: modulators of MEK5 binding to wildtype MEKK2, confirmation, biochemical, single concentration, multiplex bead flow cytometry; shares compounds with MEKK3 PB1 HTS; Alexa488-MEK5 binding to MEKK2 WT; actives lie on both sides; binding response (% of control), % at 10 µM; hit rate 2.4% among 5,900; AID 1892, 2009; in the data active = binding response below about 16% or above about 210%; inactive = in between
MEKK2mut confirm: mutant MEKK2 PB1-MEK5 binding signal retest – biochemical, single concentration, multiplex bead flow cytometry, confirmation | shares compounds with MEKK3 PB1 HTS | Alexa488-MEK5 binding to MEKK2 mutant | percent response, % at 10 µM | hit rate 2% among 5,900 | AID 1893, 2009; in the data active = percent response mostly above about 71%, no sharp cut-off; inactive = mostly below about 38%;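 note: higher means compound restores mutant binding toward wildtype level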
MEKK3-MEK5 inh: MEKK3 wild-type PB1 binding to MEK5, inhibitors, confirmation, biochemical, bead multiplex flow cytometry, single concentration, wildtype; shares compounds with MEKK3 PB1 HTS; binding response (% of control), % at 10 µM; hit rate 1.8% among 5,900; Alexa488-MEK5 binding to MEKK3; stronger effect = lower value;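 active = binding response below 72% of control, or above a set upper limit, though filed actives all read lower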;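 note: 100% = DMSO only wells and 0% = binding blocked by excess unlabeled MEK5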
Active calls of the source: *; x = not tested or not shown; [ ] = remark or other dose. In the library only some 3.1% were active in any assay of this set; here they are far more common.

SMILES	Apaf1 inhib	MEKK2wt PB1 HTS	PREPL inhibitor	MEKK3 PB1 HTS	UBC13 polyUb	MEKK2 mut-MEK5	MEKK2wt confirm	MEKK2mut confirm	MEKK3-MEK5 inh
Cc1cccc(-n2c(=O)c3c4c(sc3n3c(=S)[nH]nc23)CCC4)c1	11.8	111.0	x	131.0*	-2.9	0.0	121.0	13.0	107.0
Cc1ccccc1C(=O)NNC(=O)CSc1nnc(C)n1-c1ccccc1	-4.8	96.0	-2.1	64.0*[inhibitor]	-5.3	-1.0	100.0	-12.0	97.0
CCOc1ccc(OCCCC(=O)N(CC)CC(=O)Nc2c(F)cccc2F)cc1	-9.6	x	7.0	x	12.4	x	x	x	x
Cc1nn(CC(=O)O)c(C)c1[N+](=O)[O-]	-3.5	99.0	-10.5	101.0	1.2	-10.0	x	x	x
COc1ccc(C(=O)CSc2n[nH]c(C)n2)cc1[N+](=O)[O-]	1.8	59.0	13.3	46.0*[inhibitor]	5.2	-14.0	104.0	1.0	101.0
O=C(CNC(=O)c1ccccc1)NCC(c1ccco1)N1CCCC1 (centres undefined)	0.9	x	16.3	x	-1.7	x	x	x	x
COCCN(C(=O)Nc1ccc(OC)cc1OC)C1CCN(C(C)C)CC1	-34.2	91.0	-0.4	81.0*[inhibitor]	2.0	-8.0	99.0	-4.0	95.0
CCOC(=O)CN1C(=O)C(C)(C)Oc2ccc(C(=O)Nc3ccccc3)cc21	13.6	75.0	-3.4	72.0*[inhibitor]	1.2	-11.0	101.0	5.0	100.0
COc1ccc(OC)c(NC(=O)c2cc(-c3cc(Cl)ccc3O)n[nH]2)c1	6.2	130.0	9.4	145.0*	-9.7	8.0	93.0	-3.0	98.0
O=C1N(Cc2cccc(Cl)c2)C[C@@H]2C[C@@H](c3c[nH]c4ccccc34)N3CCC[C@@]123	8.6	x	-62.0	63.0*[inhibitor]	-4.1	22.0	84.0	-10.0	72.0
Oc1ccccc1-c1ccn[nH]1	-3.3	x	-0.9	x	14.3	x	x	x	x
CCN(C(=O)COC(=O)/C=C/c1cccc([N+](=O)[O-])c1)c1c(N)n(Cc2ccccc2)c(=O)[nH]c1=O	12.5	x	23.2	x	-4.1	x	x	x	x
O=C(Nc1cccc(C(F)(F)F)c1)c1cccnn1	8.6	103.0	-0.3	104.0	-0.5	6.0	x	x	x
COc1ccc(C(CCN2CCN(c3ccccc3)CC2)c2c(OC)cc(OC)c3c(-c4ccccc4)cc(=O)oc23)cc1 (centres undefined)	16.5	77.0	-2.6	70.0	-1.7	3.0	x	x	x
Cc1ccc(OCC(O)CNS(=O)(=O)c2ccccc2C(=O)O)cc1 (centres undefined)	7.9	90.0	13.4	71.0*[inhibitor]	4.4	-4.0	100.0	2.0	102.0
CCC(C)(C)n1nnnc1C(c1ccncc1)N1CCN(c2cccc(OC)c2)CC1 (centres undefined)	-9.9	98.0	5.0	87.0	2.6	-4.0	x	x	x
COc1ccc(N2CCN(C(=O)CSc3ccc(C)cc3)CC2)cc1	4.9	114.0	-15.1	130.0*	5.3	0.0	107.0	6.0	104.0
CC(OC(=O)Cn1ccccc1=O)C(=O)Nc1cc(Cl)cc(Cl)c1 (centres undefined)	-5.6	x	-1.8	x	20.2	x	x	x	x
N#CCCNC(=O)Cn1c(COc2ccc(Cl)cc2)nc2ccccc21	-10.5	108.0	-3.2	143.0*	17.6	1.0	96.0	0.0	97.0
CC(C)OCC(O)CN1CCC(Cc2ccccc2)CC1 (centres undefined)	-7.5	104.0	5.7	101.0	7.0	1.0	x	x	x
Cc1cccc(C)c1OCC(=O)NC1CC1	-7.6	101.0	5.8	102.0	0.8	9.0	x	x	x
CC(=O)NC(=S)NNC(=O)COc1ccc([N+](=O)[O-])cc1	-0.3	96.0	5.5	94.0	12.9	-2.0	x	x	x
CCc1ccc(NC(=O)C/C(C)=N/NC(=O)OCc2ccc(OC)cc2)cc1	1.7	107.0	1.3	136.0*	21.6	1.0	101.0	0.0	100.0
CCN1/C(=C\C=C(C(C)=O)C(C)=O)Sc2ccccc21	7.8	87.0	-4.8	95.0	-429.4	-12.0	x	x	x
CC(C)CN1CCNC(=O)C1CC(=O)NCCc1cnn(-c2ccccc2)c1 (centres undefined)	2.8	130.0	19.2	105.0	6.3	16.0	x	x	x
SMILES	Apaf1 inhib	MEKK2wt PB1 HTS	PREPL inhibitor	MEKK3 PB1 HTS	UBC13 polyUb	MEKK2 mut-MEK5	MEKK2wt confirm	MEKK2mut confirm	MEKK3-MEK5 inh
c1ccc(-c2cc(-c3ccccc3)on2)cc1	-5.5	129.0	-2.2	130.0*	2.2	27.0	109.0	15.0	107.0
COc1ccc(-c2[nH]n(-c3ccc([N+](=O)[O-])cc3)c(=O)c2C=NCCN2CCNCC2)cc1	5.7	113.0	37.1	101.0	27.3	0.0	x	x	x
COc1cccc(Nc2c3c(nc4c(-c5ccccc5)c(C)nn24)CCC3)c1	11.2	115.0	-1.7	132.0*	29.9	1.0	30.0	-19.0	56.0*
CCC(=O)N(C)CCc1cc2c(c(OC)c1/C=N/Nc1ccc(C(=O)O)cc1)OCO2	11.1	119.0	-1.0	132.0*	-11.2	30.0	107.0	11.0	107.0
Cc1ccnc(NS(=O)(=O)c2ccc(NC(=O)c3ccccc3F)cc2)n1	-0.4	103.0	-2.2	105.0	-2.6	2.0	x	x	x
CCOC(=O)C1=C(COC(=O)c2nc(Cl)ccc2Cl)NC(=O)NC1C (centres undefined)	4.9	x	x	x	9.5	x	x	x	x
COc1ccc(Cn2c(SCc3cc(C)ccc3C)nc3cc(OC)c(OC)cc3c2=N)cc1	34.6	174.0*	15.6	107.0	43.8	38.0	205.0	57.0	101.0
Cc1nn2c(N3CCCC3)c3c(nc2c1-c1ccccc1)CCC3	1.4	30.0*[inhibitor]	9.8	37.0*[inhibitor]	7.6	-13.0	96.0	2.0	103.0
C=CCNC(=S)NNC(=O)c1ccc(OCCC)cc1	-8.1	100.0	1.9	103.0	2.5	2.0	x	x	x
Nc1nc(NCC2CCCO2)nc(Nc2ccc(F)cc2)c1[N+](=O)[O-] (centres undefined)	2.1	117.0	5.0	199.0*	-5.2	2.0	105.0	1.0	103.0
C/C(=N/NC(=O)Cc1c(C)[nH][nH]c1=O)c1ccc(O)cc1	-12.1	113.0	-7.3	145.0*	14.1	2.0	97.0	-5.0	100.0

Bioassay records (PubChem)
